Calls of active or inactive are those of the source. The rule behind the calls is not given here.
What was measured:
[1] = Neurotoxicity in ip dosed Swiss albino mouse measured during phase 2 trials by rotarod test; type: toxicity, organism-based; details: in vivo
How it was run: (§1)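 Phase II quantitation: groups of six mice given a range of i.p. doses until at least three points fell within 10–90% seizure protection (MES or scPTZ) or rotarod neurotoxicity, tested at time of peak effect.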

[2] = system: Mus musculus; test: Neurotoxicity in Swiss albino mouse assessed as motor impairment at 100 mg/kg, po by rotarod test; type: toxicity, organism-based; parameters: dose 100 mg/kg, route oral; details: in vivo
How it was run: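 Mice trained on rotarod (3.2 cm, 10 rpm) received 100 mg/kg orally in 0.5% sodium carboxymethylcellulose; neurotoxicity scored as percentage of animals failing to keep equilibrium on rod for 60 s.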

[3] = system: Mus musculus; test: Anticonvulsant activity in Swiss albino mouse assessed as protection against PTZ-induced seizure at 200 mg/kg, po administered 60 mins prior to pentylenetetrazole challenge; type: functional
[4] = species: Rattus norvegicus; test: Displacement of [3H]BTX-B from neurotoxin site 2 of voltage-gated sodium channel in rat cerebral cortex synaptoneurosomes at 100 uM by scintillation counting analysis; type: tissue-based
[5] = system: Mus musculus; test: Anticonvulsant activity in ip dosed Swiss albino mouse assessed as protection against maximal electroshock-induced tonic-clonic seizure spread measured after 4 hrs by MES test; type: functional; details: read-out: MED
How it was run: (§2)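 Swiss albino mice pre-screened 24 h earlier with 50 mA, 60 Hz, 0.2 s corneal shock; saline drop in eyes. Compounds in 0.5% sodium carboxymethylcellulose given i.p. at 30, 100 and 300 mg/kg; MES applied after 0.5 h and 4 h. Protection = abolition of hind limb tonic extensor component in half or more of four mice.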

[6] = system: Mus musculus; test: Neurotoxicity in Swiss albino mouse assessed as minimal motor impairment at 100 mg/kg, ip after 4 hrs by rotarod test; type: toxicity, organism-based; parameters: dose 100 mg/kg, route intraperitoneal; details: in vivo
How it was run: (§3)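 Rotarod minimal motor impairment: mice trained on 3.2 cm rod at 10 rpm; i.p. doses of 30, 100 and 300 mg/kg, four mice each, tested at 0.5 h and 4 h. Neurotoxicity = failure to stay on rod at least 1 min in each of three trials.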

[7] = system: Mus musculus; test: Anticonvulsant activity in Swiss albino mouse assessed as protection against maximal electroshock-induced seizures at 30 mg/kg, po administered 60 mins prior to maximal electroshock exposure by MES test; type: functional
[8] = Displacement of [3H]BTX-B from neurotoxin site 2 of voltage-gated sodium channel in rat cerebral cortex synaptoneurosomes by scintillation counting analysis; type: tissue-based
[9] = system: Mus musculus; test: Neurotoxicity in Swiss albino mouse assessed as minimal motor impairment at 100 mg/kg, ip after 0.5 hrs by rotarod test; type: toxicity, organism-based; parameters: dose 100 mg/kg, route intraperitoneal; details: in vivo; how it was run: as §3
[10] = system: Mus musculus; test: Anticonvulsant activity in ip dosed Swiss albino mouse assessed as protection against maximal electroshock-induced tonic-clonic seizure spread measured after 0.5 hrs by MES test; type: functional; details: read-out: MED; how it was run: as §2
[11] = system: Mus musculus; test: Anticonvulsant activity in Swiss albino mouse assessed as decrease in time duration of hind limb tonic extenstion at 30 mg/kg, po administered 60 mins prior to maximal electroshock exposure by MES test; type: functional, organism-based; parameters: dose 30 mg/kg; details: Hindlimb
[12] = system: Mus musculus; test: Anticonvulsant activity in Swiss albino mouse assessed as protection against maximal electroshock-induced seizures at 100 mg/kg, po administered 60 mins prior to maximal electroshock exposure by MES test; type: functional
How it was run: (§4)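 Mice (n=6/group) dosed orally at 100 mg/kg in 0.5% sodium carboxymethylcellulose 60 min before maximal electroshock (150 mA, 0.2 s, corneal electrodes). Duration of hind limb tonic extension noted; abolition scored as protection (% protected). Vehicle controls; mean ± SEM, one-way ANOVA followed by Dunnett's method.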

[13] = system: Mus musculus; test: Anticonvulsant activity in Swiss albino mouse assessed as protection against pentylenetetrazole-induced seizures at 300 mg/kg, ip after 0.5 hrs; type: functional, organism-based; parameters: dose 300 mg/kg
How it was run: (§5)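 Compounds in 0.5% sodium carboxymethylcellulose injected i.p. at 30, 100, 300 mg/kg (four mice per dose); at 0.5 h or 4 h, pentylenetetrazol 70 mg/kg given s.c. as 0.5% solution in posterior midline. Observation 30 min; absence of clonic spasm in half or more of animals scored as protection.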

[14] = system: Rattus norvegicus; test: Increase in GABA level in Wistar rat whole brain at 100 mg/kg, ip after 2 hrs measured per 100 mg of tissue (reference value: 46.8 +/- 6.03 ug); type: functional; details: route intraperitoneal
How it was run: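 Adult Wistar rats, six per group, given 100 mg/kg i.p. (clobazam 30 mg/kg p.o. reference); decapitated 2 h later, whole brains put into ice-cold 80% ethanol and GABA determined enzymatically in tissue extracts. Mean ± SEM; Student's t test versus control.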

[15] = system: Mus musculus; test: Anticonvulsant activity in ip dosed Swiss albino mouse assessed as protection against maximal electroshock-induced seizure measured at the time of peak effect during phase 2 trials by MES test; type: functional; how it was run: as §1
[16] = system: Rattus norvegicus; test: Increase in GABA level in Wistar rat whole brain at 30 mg/kg, po for 7 days measured at 4 hrs after last drug dose per 100 mg of tissue (reference value: 49.2 +/- 3.01 ug); type: functional
[17] = system: Mus musculus; test: Neurotoxicity in Swiss albino mouse assessed as minimal motor impairment at 300 mg/kg, ip after 4 hrs by rotarod test; type: toxicity, organism-based; parameters: dose 300 mg/kg, route intraperitoneal; details: in vivo; how it was run: as §3
[18] = system: Mus musculus; test: Anticonvulsant activity in Swiss albino mouse assessed as time duration of hind limb tonic extenstion at 100 mg/kg, po administered 60 mins prior to maximal electroshock exposure by MES test (reference value: 16.20 +/- 0.50 secs); type: functional, Hindlimb; how it was run: as §4
[19] = system: Mus musculus; test: Anticonvulsant activity in ip dosed Swiss albino mouse assessed as protection against pentylenetetrazole-induced seizures after 4 hrs; type: functional; details: read-out: MED; how it was run: as §5
[20] = system: Mus musculus; test: Neurotoxicity in Swiss albino mouse assessed as minimal motor impairment at 300 mg/kg, ip after 0.5 hrs by rotarod test; type: toxicity, organism-based; parameters: dose 300 mg/kg, route intraperitoneal; details: in vivo; how it was run: as §3
[21] = system: Rattus norvegicus; test: Increase in GABA level in Wistar rat whole brain at 30 mg/kg, po after 2 hrs measured per 100 mg of tissue (reference value: 46.8 +/- 6.03 ug); type: functional
[22] = system: Mus musculus; test: Anticonvulsant activity in ip dosed Swiss albino mouse assessed as protection against pentylenetetrazole-induced seizures after 0.5 hrs; type: functional; details: read-out: MED; how it was run: as §5
[23] = system: Mus musculus; test: Anticonvulsant activity in Swiss albino mouse assessed as protection against maximal electroshock-induced tonic-clonic seizure spread measured at 300 mg/kg, ip after 4 hrs by MES test; type: functional, organism-based; parameters: dose 300 mg/kg; how it was run: as §2
[24] = system: Mus musculus; test: Anticonvulsant activity in ip dosed Swiss albino mouse assessed as protection against pentylenetetrazole-induced seizure measured at the time of peak effect during phase 2 trials; type: functional; how it was run: as §1
[25] = system: Mus musculus; test: Anticonvulsant activity in Swiss albino mouse assessed as protection against maximal electroshock-induced tonic-clonic seizure spread measured at 300 mg/kg, ip after 0.5 hrs by MES test; type: functional, organism-based; parameters: dose 300 mg/kg
How it was run: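 Groups of four mice, screened 24 h beforehand with corneal shock (50 mA, 60 Hz, 0.2 s), saline drop in each eye. Test doses of 30, 100 or 300 mg/kg ip were suspended in 0.5% sodium carboxymethylcellulose. The shock was applied 0.5 h and 4.0 h after dosing. Protection: abolition of hind-limb tonic extension in half or more of the animals.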

[26] = system: Mus musculus; test: Anticonvulsant activity in Swiss albino mouse assessed as protection against PTZ-induced seizure at 100 mg/kg, po administered 60 mins prior to pentylenetetrazole challenge; type: functional
[27] = species: Mus musculus; test: Protective index, ratio of TD50 for Swiss albino mouse to ED50 for anticonvulsant activity in PTZ-treated Swiss albino mouse
[28] = system: Mus musculus; test: Anticonvulsant activity in Swiss albino mouse assessed as seizure latency to onset of clonus at 100 mg/kg, po administered 60 mins prior to pentylenetetrazole challenge (reference value: 1.54 +/- 0.90 mins); type: functional

Work on `NC1NC(=S)NN=C1n1c(-c2ccccc2)c(S(N)(=O)=O)c2cc(Cl)ccc21` (configuration not stated) yielded a TD50 [1] of 185 mg/kg.
For `CCCC(CCC)C(=O)[O-].[Na+]` [VALPROATE SODIUM], the Activity [2] was “Non-toxic” and the Activity [3] was 100%.
With `O=C1NC(=O)C(c2ccccc2)(c2ccccc2)N1` [PHENYTOIN] the inhibition [4] was 49.6%, the minimal effective dose [5] was 30 mg/kg and the Activity [6] was “Non-toxic”. The Activity [7] was 100%, the Activity [2] was “Non-toxic” and the IC50 [8] was 126 µM. The Activity [9] was “Non-toxic”, the minimal effective dose [10] was 30 mg/kg and the inhibition [11] was “Active”.
With `CC(=O)c1c(-c2ccccc2)n(C2=NNC(=S)NC2N)c2ccc(C(F)(F)F)cc12` (configuration not stated) the Activity [12] was 33.3%, the minimal effective dose [5] was 30 mg/kg and the Activity [13] was “inactive”. For the same compound, the Activity [14] was 75.4 µg, the ED50 [15] was 40 mg/kg and the Activity [16] was 79.1 µg. For the same compound, the Activity [17] was “Non-toxic”, the Time [18] was 13.5 s and the minimal effective dose [19] was 300 mg/kg. The minimal effective dose [10] was 30 mg/kg, the TD50 [1] was 95 mg/kg and the Activity [20] was “Non-toxic”.
`NC1NC(=S)NN=C1n1c(-c2ccccc2)c(C(=O)O)c2cc([N+](=O)[O-])ccc21` (configuration not stated) showed a TD50 [1] of 180 mg/kg.
Compound `NC1NC(=S)NN=C1n1c(-c2ccccc2)c(C(=O)O)c2cc(C(F)(F)F)ccc21` (configuration not stated) has a TD50 [1] of 100 mg/kg.
Compound `CN1C(=O)CC(=O)N(c2ccccc2)c2cc(Cl)ccc21` [CLOBAZAM] has an Activity [16] of 110 µg and an Activity [21] of 101 µg.
`NC(=O)c1c(-c2ccccc2)n(C2=NNC(=S)NC2N)c2ccc([N+](=O)[O-])cc12` (configuration not stated) showed an Activity [12] of 50%, a minimal effective dose [5] of 30 mg/kg and an Activity [14] of 85.4 µg. The ED50 [15] was 24 mg/kg, the Activity [16] was 88.4 µg and the Activity [2] was “Non-toxic”. For the same compound, the Activity [17] was “Non-toxic”, the minimal effective dose [22] was 300 mg/kg and the Time [18] was 12.7 s. For the same compound, the minimal effective dose [19] was 300 mg/kg, the minimal effective dose [10] was 30 mg/kg and the TD50 [1] was 125 mg/kg. The Activity [20] was “Non-toxic”.
With `CCC1(C)CC(=O)NC1=O` (configuration not stated) [ETHOSUXIMIDE] the Activity [23] was “inactive”, the ED50 [15] was > 1000 mg/kg and the minimal effective dose [22] was 100 mg/kg. For the same compound, the minimal effective dose [19] was 300 mg/kg, the ED50 [24] was 130 mg/kg and the Activity [25] was “inactive”.
Compound `CC(=O)c1c(-c2ccccc2)n(C2=NNC(=S)NC2N)c2ccc(F)cc12` (configuration not stated) has an Activity [26] of 83.3%, an inhibition [4] of 50.4% and an Activity [12] of 100%. For the same compound, the minimal effective dose [5] was 30 mg/kg, the Activity [14] was 93.5 µg and the ED50 [15] was 7 mg/kg. The “Ratio TD50/ED50” value [27] was 3.39, the Activity [16] was 110 µg and the Activity [2] was “Non-toxic”. The IC50 [8] was 108 µM, the Activity [17] was “Non-toxic” and the Time [28] was 9.8 min. For the same compound, the minimal effective dose [22] was 100 mg/kg, the Time [18] was 5.4 s and the minimal effective dose [19] was 100 mg/kg. It also gave an ED50 [24] of 68 mg/kg, a minimal effective dose [10] of 30 mg/kg and a TD50 [1] of 290 mg/kg. The Activity [20] was “Non-toxic”.
`NC1NC(=S)NN=C1n1c(-c2ccccc2)c(S(N)(=O)=O)c2cc(F)ccc21` (configuration not stated) gave a TD50 [1] of 225 mg/kg.
